In the array DNA melting data of Ke et al. (doi:10.1101/2024.01.08.574731) one finds Tm and folding enthalpy data, which are given here for 37 sequences.

A short description of data set [1]: melting temperature; fluorescence melt of hairpins on a sequencing array, two-state fit, raised by 9.35 °C to match UV melts. The conditions noted are these: sodium 0.088 M. Summed up: (§1)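 In 50 mM Na-HEPES pH 8.0 containing 25 mM NaCl, hairpins from the library on a sequenced MiSeq flow cell were imaged for Cy3 fluorescence at 2.5 °C steps up to 60 °C, with Cy3 and quencher oligos annealed. After normalisation to pre-quench Cy3 and to control constructs, two-state fits with bootstrapping gave melting temperature and folding enthalpy. Four replicates were combined by inverse-variance weighting, and fitted temperatures were shifted up by 9.35 °C to match UV melts.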

Data set [2] is described as follows: folding enthalpy; higher = less favourable; fluorescence melt of hairpins on a sequencing array, two-state fit. The conditions noted are these: sodium 0.088 M. Summed up:
as §1

With GCGCATTCGAAAGAACGC (((..(((....)))))), in data set [1], the Tm is 41.4 °C. In addition, in data set [2], the folding enthalpy was -18.8 kcal/mol.

Take GATTCGCGAAAGCGGATC (((.(((....))).))): the Tm in data set [1] turned out to be 60.5 °C. In data set [2], the folding enthalpy was -27.7 kcal/mol.

GGACATGGAAACATGCCC ((.((((....)))).)): the Tm in data set [1] turned out to be 47.4 °C. The folding enthalpy in data set [2] was -23.4 kcal/mol.

Take GTAACAGGAAACTGTTAC (((((((....))))))): the Tm in data set [1] stood at 55.4 °C. Moreover, the folding enthalpy in data set [2] is -43.6 kcal/mol.

For the sequence GATCCCCGCAGGGATC ((((((....)))))), the Tm in data set [1] came out at 62.8 °C. In addition, in data set [2], the folding enthalpy was -18.1 kcal/mol.

With GGACGCGAAAGCGCCTCC ((((((....)))..))), in data set [1], the Tm was determined as 60.2 °C. The folding enthalpy in data set [2] was -11.6 kcal/mol.

Regarding GCCTAGCGAAAGCTCCGC ((..(((....)))..)), the Tm in data set [1] is 25.9 °C. Moreover, the folding enthalpy in data set [2] is -9.3 kcal/mol.

On to GGTCTCCGAAAGGACACC (((.(((....))).))), for which the Tm in data set [1] is 42.1 °C. Moreover, the folding enthalpy in data set [2] is -24.5 kcal/mol.

As to GGGGAATCGAAAGATCCC (((..(((....)))))), the Tm in data set [1] came out at 49.1 °C. Moreover, the folding enthalpy in data set [2] is -22.5 kcal/mol.

For GACTGCGAAAGCACGGTC ((((((....)))..))), the Tm in data set [1] stood at 42.4 °C. Further, the folding enthalpy in data set [2] was -12.4 kcal/mol.

In the case of GCATCATCGAAAGATTGC (((..(((....)))))), the Tm in data set [1] was 30.8 °C. Also, the folding enthalpy in data set [2] was -19.8 kcal/mol.

Consider GAGCACGAAAGTGGCTC ((((((....))).))), for which the Tm in data set [1] is 56.5 °C. Moreover, the folding enthalpy in data set [2] is -24.2 kcal/mol.

Take GGACCGGGAAACCGGTTC (.(((((....))))).): the Tm in data set [1] came to 59 °C. In addition, in data set [2], the folding enthalpy was -22.3 kcal/mol.

For GACGTTGCGAAAGCAGTC (((..(((....)))))), the Tm in data set [1] was 49.9 °C. Moreover, the folding enthalpy in data set [2] is -16.5 kcal/mol.

Consider GATCTCTAAGGAGATC ((((((....)))))), for which, in data set [1], the Tm turned out to be 53.8 °C. Also, the folding enthalpy in data set [2] was -34.9 kcal/mol.

For GGAGCCGAAAGGCATCC ((((((....))).))), the Tm in data set [1] was determined as 53.8 °C. For the same sequence, the folding enthalpy in data set [2] was -14.2 kcal/mol.

Regarding GATCGTTGTAACGATC ((((((....)))))), the Tm in data set [1] was determined as 58.4 °C. For the same sequence, in data set [2], the folding enthalpy is -48.8 kcal/mol.

As for GATCCCCCACGGGATC ((((((....)))))), the Tm in data set [1] came out at 58.1 °C. The folding enthalpy in data set [2] is -35.6 kcal/mol.

On to GTGACCGAAAGGTTACAC ((((((....)))..))), for which, in data set [1], the Tm is 49.8 °C. Besides, in data set [2], the folding enthalpy is -16.6 kcal/mol.

Regarding GGAGACGAAAGTCGGTCC ((((((....)))..))), the Tm in data set [1] is 39.8 °C. Further, the folding enthalpy in data set [2] was -12.3 kcal/mol.

Take GTAATCCGAAAGGATAC (((.(((....)))))): the Tm in data set [1] worked out at 39.8 °C. In addition, in data set [2], the folding enthalpy was -14.6 kcal/mol.

On to GATCAAAAGTTGATC ((((((...)))))), for which, in data set [1], the Tm was found to be 39.5 °C. Also, the folding enthalpy in data set [2] is -26.1 kcal/mol.

In the case of GACCACGGAAACGTAGTC (((.(((....))).))), in data set [1], the Tm came to 37 °C. In addition, the folding enthalpy in data set [2] was -22.6 kcal/mol.

In the case of GCGTCCGAACGC ((((....)))), the Tm in data set [1] stood at 53.2 °C. In data set [2], the folding enthalpy is -21.8 kcal/mol.

As for GCGGTTTTCCGC ((((....)))), the Tm in data set [1] was 58.4 °C. For the same sequence, in data set [2], the folding enthalpy is -30.3 kcal/mol.

Take GATCTCGTAAGAGATC ((((((....)))))): the Tm in data set [1] is 68.4 °C. Also, in data set [2], the folding enthalpy is -35.3 kcal/mol.

For GATCATTGATATGATC ((((((....)))))), in data set [1], the Tm was found to be 45.5 °C. The folding enthalpy in data set [2] is -28 kcal/mol.

In the case of GATGCTGGAAACAGTATC (((.(((....))).))), the Tm in data set [1] amounted to 47 °C. Also, in data set [2], the folding enthalpy was -33.8 kcal/mol.

Consider GATCCATACCTGGATC ((((((....)))))), for which the Tm in data set [1] came out at 52.1 °C. In addition, in data set [2], the folding enthalpy was -36.8 kcal/mol.

With GCTTGGCGAAAGCCTCGC ((..(((....)))..)), the Tm in data set [1] amounted to 41.8 °C. In data set [2], the folding enthalpy was -17.4 kcal/mol.

In the case of GCCCGGCGAAAGCCCGGC (((.(((....))).))), the Tm in data set [1] was 60.5 °C. Besides, in data set [2], the folding enthalpy is -17.1 kcal/mol.

Consider GCGCCGCGAAAGCTGAGC ((.(.((....)).).)), for which the Tm in data set [1] came to 57.5 °C. Besides, the folding enthalpy in data set [2] is -20 kcal/mol.

Turning to GTGAGCGAAAGCTACCAC ((((((....)))..))), in data set [1], the Tm came to 35.9 °C. In data set [2], the folding enthalpy is -10.5 kcal/mol.

In the case of GATCCCAACAGGGATC ((((((....)))))), the Tm in data set [1] came out at 62.4 °C. For the same sequence, the folding enthalpy in data set [2] was -36 kcal/mol.

Regarding GCCTTTGGAAACAAAGAC (.(((((....))))).), in data set [1], the Tm stood at 34.7 °C. In addition, the folding enthalpy in data set [2] is -21.9 kcal/mol.

Take GATCATGACATGATC ((((((...)))))): the Tm in data set [1] stood at 49.7 °C. Further, the folding enthalpy in data set [2] is -40.3 kcal/mol.

Consider GGAAGGGGAAACCCCTCC (((.(((....))).))), for which, in data set [1], the Tm came out at 45 °C. In addition, in data set [2], the folding enthalpy was -21.1 kcal/mol.
